How the values were obtained:
Assay type in all cases: functional
L1210 [1] = assay: Survival of L-1210 leukemia cells upon exposure to the compound for 1 hr at a concentration of 1ug/mL, measured in colony forming units.; settings: Mus musculus, L1210, 1 h; read-out: Survival
L1210 [2] = assay: Survival of L-1210 leukemia cells upon exposure to the compound for 1 hr at a concentration of 500ug/mL, measured in colony forming units.; settings: Mus musculus, L1210, 1 h; read-out: Survival
L1210 [3] = assay: Survival of L-1210 leukemia cells upon exposure to the compound for 1 hr at a concentration of 10ug/mL, measured in colony forming units.; settings: Mus musculus, L1210, 1 h; read-out: Survival
L1210 [4] = assay: Survival of L-1210 leukemia cells upon exposure to the compound for 1 hr at a concentration of 50ug/mL, measured in colony forming units.; settings: Mus musculus, L1210, 1 h; read-out: Survival
L1210 [5] = assay: Survival of L-1210 leukemia cells upon exposure to the compound for 1 hr at a concentration of 100ug/mL, measured in colony forming units.; settings: Mus musculus, L1210, 1 h; read-out: Survival
Nucleic Acid [6] = assay: Ability to […] breaks induced by ionozing radiation on exposure for 1 hr at a concentration of 50 ug/mL
How it was run: (§1)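 Murine L-1210 cells were prelabelled with [2-14C]thymidine (2.0 μCi) for 4 doublings (48 h), then chased 24 h in unlabelled medium. They were exposed 1 h at 37 °C, washed twice at 4 °C, and 10^6 cells were lysed on PVC filters (SDS/glycine/EDTA, pH 10.0). Lysates were digested 1 h with proteinase K (0.5 mg/mL), then alkaline-eluted (pH 12.1) for 15 h. First-order elution rates were converted to rad equivalents against ionizing-radiation standards. Values are the mean of three determinations, or duplicates where marked.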

Nucleic Acid [7] = assay: Ability to […] breaks induced by ionozing radiation on exposure for 1 hr at a concentration of 250 ug/mL; how it was run: as §1
Nucleic Acid [8] = assay: Ability to […] breaks induced by ionozing radiation on exposure for 1 hr at a concentration of 100 ug/mL; how it was run: as §1
L1210 [9] = assay: Survival of L-1210 leukemia cells upon exposure to the compound for 1 hr at a concentration of 250ug/mL, measured in colony forming units.; settings: Mus musculus, L1210, 1 h; read-out: Survival
Nucleic Acid [10] = assay: Ability to […] breaks induced by ionozing radiation on exposure for 1 hr at a concentration of 10 ug/mL; how it was run: as §1
Nucleic Acid [11] = assay: Ability to […] breaks induced by ionozing radiation on exposure for 1 hr at a concentration of 500 ug/mL; how it was run: as §1
[12] = tested as the 18O-labelled form

| Compound | viability at 1 µg/mL (L1210 [1]) [%] | viability at 500 µg/mL (L1210 [2]) [%] | viability at 10 µg/mL (L1210 [3]) [%] | viability at 50 µg/mL (L1210 [4]) [%] | viability at 100 µg/mL (L1210 [5]) [%] | DNA single strand breaks (Nucleic Acid [6]) [rad equiv] | DNA single strand breaks (Nucleic Acid [7]) [rad equiv] | DNA single strand breaks (Nucleic Acid [8]) [rad equiv] | viability at 250 µg/mL (L1210 [9]) [%] | DNA single strand breaks (Nucleic Acid [10]) [rad equiv] | DNA single strand breaks (Nucleic Acid [11]) [rad equiv] | DNA single strand breaks (Nucleic Acid [6]; [12]) [rad equiv] | DNA single strand breaks (Nucleic Acid [8]; [12]) [rad equiv] | DNA single strand breaks (Nucleic Acid [10]; [12]) [rad equiv] | DNA single strand breaks (Nucleic Acid [11]; [12]) [rad equiv] |
| --- | --- | --- | --- | --- | --- | --- | --- | --- | --- | --- | --- | --- | --- | --- | --- |
| CC1=C(N)C(=O)c2c(COC(N)=O)c3n(c2C1=O)CC(N)C3[18OH] (stereo not given) | 100 | 0 | 81 | 2 | 0 |  |  |  |  |  |  |  |  |  |  |
| CC1=C(N)C(=O)c2c(COC(N)=O)c3n(c2C1=O)CC(N)C3 (stereo not given) |  | 0 | 100 | 43 | 8 | 110 | 470 | 320 | 0.9 | 0 | 535 |  |  |  |  |
| COS(C)(=O)=O [METHANESULFONIC ACID METHYL ESTER] |  |  | 100 | 32 | 0.2 | 935 |  | 2150 |  | 583 |  |  |  |  |  |
| CC1=C(N)C(=O)c2c(COC(N)=O)c3n(c2C1=O)CC(N)C3O (stereo not given) |  |  |  |  |  |  |  |  |  |  |  | 0 | 50 | 0 | 395 |

Source: ChEMBL document CHEMBL1124943, “Alkylation of DNA by C-10 of 2,7-diaminomitosene” (1990)
